For two molecules, IC50 results are on record in article PMC2606940 (The Journal of General Physiology, 2009).

Holding throughout (assay type): cell-based
What all share (settings): read-out: Apparent affinity (K1/2)

One experiment addresses T1, CLC-0 E166H mutant (Torpedo marmorata, UniProt P21564, C212S/E166H).
T1 sequence (P21564 1-805 E166H/C212S): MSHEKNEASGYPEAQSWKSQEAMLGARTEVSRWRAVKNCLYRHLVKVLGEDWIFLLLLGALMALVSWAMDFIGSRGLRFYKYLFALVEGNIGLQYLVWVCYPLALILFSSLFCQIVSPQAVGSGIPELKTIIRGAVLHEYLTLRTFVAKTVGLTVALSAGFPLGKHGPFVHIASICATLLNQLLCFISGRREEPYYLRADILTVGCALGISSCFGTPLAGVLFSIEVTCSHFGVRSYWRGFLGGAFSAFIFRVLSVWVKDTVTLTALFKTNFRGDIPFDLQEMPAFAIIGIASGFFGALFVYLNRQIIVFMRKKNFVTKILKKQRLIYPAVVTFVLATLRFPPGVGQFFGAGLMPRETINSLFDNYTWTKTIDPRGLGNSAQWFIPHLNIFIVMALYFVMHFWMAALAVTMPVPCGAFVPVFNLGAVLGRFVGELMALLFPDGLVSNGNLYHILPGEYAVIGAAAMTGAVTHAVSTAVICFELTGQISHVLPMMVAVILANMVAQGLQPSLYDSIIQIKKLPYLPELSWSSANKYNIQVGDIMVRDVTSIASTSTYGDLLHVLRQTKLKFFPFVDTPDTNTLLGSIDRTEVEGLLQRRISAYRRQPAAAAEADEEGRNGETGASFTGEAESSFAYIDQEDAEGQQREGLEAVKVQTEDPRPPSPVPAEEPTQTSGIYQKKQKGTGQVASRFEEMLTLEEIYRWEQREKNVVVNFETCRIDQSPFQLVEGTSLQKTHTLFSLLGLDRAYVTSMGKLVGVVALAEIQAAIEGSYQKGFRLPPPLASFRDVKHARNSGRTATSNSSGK
An outline of the steps: (§1)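 CLC-0 mutants in the C212S background were transfected into HEK293 cells with lipofectamine and recorded 1–3 d later as excised inside-out patches. Both sides held 130 mM NaCl, 5 mM MgCl2, 10 mM HEPES and 1 mM EGTA, pH 7.4. CPA was perfused continuously onto the cytoplasmic face. Steady-state current over the last 10 ms was normalized to bracketing blocker-free controls and fitted to a Langmuir function for K1/2. Values are mean ± SEM of ~4–6 patches.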

The target of a further experiment is T2, CLC-0 E166I mutant (Torpedo marmorata, UniProt P21564, C212S/E166I).
T2 sequence (P21564 1-805 E166I/C212S): T1 sequence (P21564 1-805 E166H/C212S) with H166I
Put shortly:
as §1

A further experiment concerns the target T3, CLC-0 E166G mutant (Torpedo marmorata, UniProt P21564, C212S/E166G).
T3 sequence (P21564 1-805 E166G/C212S): T1 sequence (P21564 1-805 E166H/C212S) with H166G
An outline of the steps: as §1

Molecules are shown by their SMILES. Changes are numbered by the printed parent chain. Where two headings read alike, the source gives them in different places.

In the case of `CCCCCCCC(=O)O` [octanoate], the IC50 is 29600 ± 1300 µM on CLC-0 E166H mutant (−80 mV); 18400 ± 810 µM on CLC-0 E166H mutant (−100 mV); 11500 ± 570 µM at CLC-0 E166H mutant (−120 mV); 7020 ± 400 µM at CLC-0 E166H mutant (−140 mV); 4570 ± 280 µM on CLC-0 E166H mutant (−160 mV); 218 ± 49 µM on CLC-0 E166I mutant (−40 mV). Besides, the IC50 at CLC-0 E166I mutant (−60 mV) is 136 ± 26 µM; on CLC-0 E166I mutant (−80 mV), 79 ± 13 µM; on CLC-0 E166I mutant (−100 mV), 45 ± 7 µM; on CLC-0 E166I mutant (−120 mV), 26 ± 3 µM; on CLC-0 E166I mutant (−140 mV), 15 ± 2 µM; on CLC-0 E166I mutant (−160 mV) it was 9 ± 1 µM. Besides, the IC50 was 225 ± 13 µM at CLC-0 E166G mutant (−40 mV); 127 ± 8 µM on CLC-0 E166G mutant (−60 mV); 85 ± 6 µM on CLC-0 E166G mutant (−80 mV); 75 ± 6 µM at CLC-0 E166G mutant (−100 mV); 82 ± 8 µM at CLC-0 E166G mutant (−120 mV); 115 ± 14 µM on CLC-0 E166G mutant (−140 mV). Further, the IC50 on CLC-0 E166G mutant (−160 mV) is 175 ± 19 µM.

Consider `O=C(O)COc1ccc(Cl)cc1` [CPA, p-chlorophenoxy acetate], for which the IC50 on CLC-0 E166H mutant (−40 mV) turned out to be 12400 ± 520 µM; at CLC-0 E166H mutant (−60 mV) it was 5860 ± 260 µM; at CLC-0 E166H mutant (−80 mV) it was 2870 ± 150 µM; at CLC-0 E166H mutant (−100 mV) it was 1450 ± 110 µM; on CLC-0 E166H mutant (−120 mV), 740 ± 80 µM; at CLC-0 E166H mutant (−140 mV), 390 ± 50 µM. Besides, the IC50 on CLC-0 E166H mutant (−160 mV) is 210 ± 40 µM; at CLC-0 E166I mutant (−40 mV) it was 1250 ± 230 µM; on CLC-0 E166I mutant (−60 mV), 683 ± 85 µM; on CLC-0 E166I mutant (−80 mV) it was 384 ± 41 µM; at CLC-0 E166I mutant (−100 mV), 220 ± 24 µM; at CLC-0 E166I mutant (−120 mV), 117 ± 11 µM. The IC50 at CLC-0 E166I mutant (−140 mV) is 68 ± 8 µM; at CLC-0 E166I mutant (−160 mV), 39 ± 4 µM; at CLC-0 E166G mutant (−40 mV), 300 ± 20 µM; at CLC-0 E166G mutant (−60 mV), 180 ± 10 µM; on CLC-0 E166G mutant (−80 mV), 140 ± 10 µM; on CLC-0 E166G mutant (−100 mV) it was 150 ± 10 µM. Also, the IC50 on CLC-0 E166G mutant (−120 mV) was found to be 180 ± 20 µM; at CLC-0 E166G mutant (−140 mV), 240 ± 30 µM; on CLC-0 E166G mutant (−160 mV), 320 ± 30 µM.
